From ChEMBL document CHEMBL4689842, “EUbOPEN Chemogenomics Library wave 1” (2021)

Experiments:
Format in all cases: toxicity, cell-based
Fibroblast = assay: Multiplex assay against human fibroblast
Outline: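 Live cells were stained at seeding with Hoechst33342, BioTracker Green Microtubule Cytoskeleton Dye, MitoTracker Red and Annexin V Alexa Fluor 680, then imaged on a CQ1 microscope at 37°C and 5% CO2 after compound addition. CellPathfinder machine-learning gating split cells into Hoechst high-intensity objects or normal cells. Normal cells were split into healthy, pyknosed or fragmented nuclei, and pyknosed cells into mitotic or apoptotic. Tubulin, mitochondrial-mass and membrane-permeability phenotypes are per cents of healthy-nucleus cells.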

HEK-293T = assay: Incucyte cell viability with HEK293T; settings: human, 10 µM, compound concentration 10 uM; also: filed as whole numbers so only -1 and 0 and 1 occur
U2OS = assay: Incucyte cell viability with U2OS; settings: human, 10 µM, compound concentration 10 uM; also: filed as whole numbers so only -1 and 0 and 1 occur
[1] = 12 h, 1 µM, compound concentration 1 uM, replicate 1
[2] = 12 h, 1 µM, compound concentration 1 uM, replicate 2
[3] = 12 h, 10 µM, compound concentration 10 uM, replicate 1
[4] = 12 h, 10 µM, compound concentration 10 uM, replicate 2
[5] = 24 h, 1 µM, compound concentration 1 uM, replicate 1
[6] = 24 h, 1 µM, compound concentration 1 uM, replicate 2
[7] = 24 h, 10 µM, compound concentration 10 uM, replicate 1
[8] = 24 h, 10 µM, compound concentration 10 uM, replicate 2
[9] = 48 h, 1 µM, compound concentration 1 uM, replicate 1
[10] = 48 h, 1 µM, compound concentration 1 uM, replicate 2
[11] = 48 h, 10 µM, compound concentration 10 uM, replicate 1
[12] = 48 h, 10 µM, compound concentration 10 uM, replicate 2
[13] = 6 h, replicate number 1, timepoint 6 hours
[14] = 12 h, replicate number 1, timepoint 12 hours
[15] = 18 h, replicate number 1, timepoint 18 hours
[16] = 24 h, replicate number 1, timepoint 24 hours

CC(=O)c1cc(-c2cc(C(=O)NC3CC3)ccc2C)c2ncccn12
Population Apoptotic (%) (Fibroblast; [1]): 68%
Population Fragmented Nuclei (%) (Fibroblast; [1]): 28%
Population Healthy Nuclei (%) (Fibroblast; [1]): 35%
Population Hoechst High Intensity Objects (%) (Fibroblast; [1]): 16%
Population Membrane Permeable-Phenotype (%) (Fibroblast; [1]): 42%
Population Mitochondria Different-Phenotype (%) (Fibroblast; [1]): 3%
Population Mitotic Cells (%) (Fibroblast; [1]): 31%
Population Normal (%) (Fibroblast; [1]): 83%
Population Pyknosed Nuclei (%) (Fibroblast; [1]): 36%
Population Tubulin-Different-Phenotype (%) (Fibroblast; [1]): 42%
Total Cell Count (Fibroblast; [1]): 96
Population Apoptotic (%) (Fibroblast; [2]): 66%
Population Fragmented Nuclei (%) (Fibroblast; [2]): 8%
Population Healthy Nuclei (%) (Fibroblast; [2]): 85%
Population Hoechst High Intensity Objects (%) (Fibroblast; [2]): 7%
Population Membrane Permeable-Phenotype (%) (Fibroblast; [2]): 2%
Population Mitochondria Different-Phenotype (%) (Fibroblast; [2]): 7%
Population Mitotic Cells (%) (Fibroblast; [2]): 33%
Population Normal (%) (Fibroblast; [2]): 92%
Population Pyknosed Nuclei (%) (Fibroblast; [2]): 6%
Population Tubulin-Different-Phenotype (%) (Fibroblast; [2]): 19%
Total Cell Count (Fibroblast; [2]): 73
Population Apoptotic (%) (Fibroblast; [3]): 60%
Population Fragmented Nuclei (%) (Fibroblast; [3]): 20%
Population Healthy Nuclei (%) (Fibroblast; [3]): 40%
Population Hoechst High Intensity Objects (%) (Fibroblast; [3]): 25%
Population Membrane Permeable-Phenotype (%) (Fibroblast; [3]): 30%
Population Mitochondria Different-Phenotype (%) (Fibroblast; [3]): 23%
Population Mitotic Cells (%) (Fibroblast; [3]): 39%
Population Normal (%) (Fibroblast; [3]): 75%
Population Pyknosed Nuclei (%) (Fibroblast; [3]): 39%
Population Tubulin-Different-Phenotype (%) (Fibroblast; [3]): 50%
Total Cell Count (Fibroblast; [3]): 140
Population Fragmented Nuclei (%) (Fibroblast; [4]): 11%
Population Healthy Nuclei (%) (Fibroblast; [4]): 84%
Population Hoechst High Intensity Objects (%) (Fibroblast; [4]): 4%
Population Membrane Permeable-Phenotype (%) (Fibroblast; [4]): 3%
Population Mitochondria Different-Phenotype (%) (Fibroblast; [4]): 8%
Population Mitotic Cells (%) (Fibroblast; [4]): 40%
Population Normal (%) (Fibroblast; [4]): 95%
Population Pyknosed Nuclei (%) (Fibroblast; [4]): 5%
Population Tubulin-Different-Phenotype (%) (Fibroblast; [4]): 17%
Total Cell Count (Fibroblast; [4]): 52
Population Apoptotic (%) (Fibroblast; [5]): 66%
Population Fragmented Nuclei (%) (Fibroblast; [5]): 25%
Population Healthy Nuclei (%) (Fibroblast; [5]): 45%
Population Hoechst High Intensity Objects (%) (Fibroblast; [5]): 15%
Population Membrane Permeable-Phenotype (%) (Fibroblast; [5]): 51%
Population Mitochondria Different-Phenotype (%) (Fibroblast; [5]): 7%
Population Mitotic Cells (%) (Fibroblast; [5]): 33%
Population Normal (%) (Fibroblast; [5]): 84%
Population Pyknosed Nuclei (%) (Fibroblast; [5]): 29%
Population Tubulin-Different-Phenotype (%) (Fibroblast; [5]): 43%
Total Cell Count (Fibroblast; [5]): 108
Population Apoptotic (%) (Fibroblast; [6]): 0%
Population Fragmented Nuclei (%) (Fibroblast; [6]): 3%
Population Healthy Nuclei (%) (Fibroblast; [6]): 91%
Population Hoechst High Intensity Objects (%) (Fibroblast; [6]): 4%
Population Membrane Permeable-Phenotype (%) (Fibroblast; [6]): 3%
Population Mitochondria Different-Phenotype (%) (Fibroblast; [6]): 9%
Population Mitotic Cells (%) (Fibroblast; [6]): 100%
Population Normal (%) (Fibroblast; [6]): 95%
Population Pyknosed Nuclei (%) (Fibroblast; [6]): 5%
Population Tubulin-Different-Phenotype (%) (Fibroblast; [6]): 12%
Total Cell Count (Fibroblast; [6]): 70
Population Apoptotic (%) (Fibroblast; [7]): 57%
Population Fragmented Nuclei (%) (Fibroblast; [7]): 21%
Population Healthy Nuclei (%) (Fibroblast; [7]): 47%
Population Hoechst High Intensity Objects (%) (Fibroblast; [7]): 15%
Population Membrane Permeable-Phenotype (%) (Fibroblast; [7]): 24%
Population Mitochondria Different-Phenotype (%) (Fibroblast; [7]): 9%
Population Mitotic Cells (%) (Fibroblast; [7]): 42%
Population Normal (%) (Fibroblast; [7]): 84%
Population Pyknosed Nuclei (%) (Fibroblast; [7]): 31%
Population Tubulin-Different-Phenotype (%) (Fibroblast; [7]): 65%
Total Cell Count (Fibroblast; [7]): 151
Population Apoptotic (%) (Fibroblast; [8]): 48%
Population Fragmented Nuclei (%) (Fibroblast; [8]): 11%
Population Healthy Nuclei (%) (Fibroblast; [8]): 63%
Population Hoechst High Intensity Objects (%) (Fibroblast; [8]): 2%
Population Membrane Permeable-Phenotype (%) (Fibroblast; [8]): 8%
Population Mitochondria Different-Phenotype (%) (Fibroblast; [8]): 12%
Population Mitotic Cells (%) (Fibroblast; [8]): 51%
Population Normal (%) (Fibroblast; [8]): 97%
Population Pyknosed Nuclei (%) (Fibroblast; [8]): 24%
Population Tubulin-Different-Phenotype (%) (Fibroblast; [8]): 18%
Total Cell Count (Fibroblast; [8]): 62
Population Apoptotic (%) (Fibroblast; [9]): 42%
Population Fragmented Nuclei (%) (Fibroblast; [9]): 40%
Population Healthy Nuclei (%) (Fibroblast; [9]): 46%
Population Hoechst High Intensity Objects (%) (Fibroblast; [9]): 10%
Population Membrane Permeable-Phenotype (%) (Fibroblast; [9]): 34%
Population Mitochondria Different-Phenotype (%) (Fibroblast; [9]): 2%
Population Mitotic Cells (%) (Fibroblast; [9]): 57%
Population Normal (%) (Fibroblast; [9]): 89%
Population Pyknosed Nuclei (%) (Fibroblast; [9]): 13%
Population Tubulin-Different-Phenotype (%) (Fibroblast; [9]): 20%
Total Cell Count (Fibroblast; [9]): 119
Population Apoptotic (%) (Fibroblast; [10]): 33%
Population Fragmented Nuclei (%) (Fibroblast; [10]): 30%
Population Healthy Nuclei (%) (Fibroblast; [10]): 66%
Population Hoechst High Intensity Objects (%) (Fibroblast; [10]): 7%
Population Membrane Permeable-Phenotype (%) (Fibroblast; [10]): 12%
Population Mitochondria Different-Phenotype (%) (Fibroblast; [10]): 1%
Population Mitotic Cells (%) (Fibroblast; [10]): 66%
Population Normal (%) (Fibroblast; [10]): 92%
Population Pyknosed Nuclei (%) (Fibroblast; [10]): 3%
Population Tubulin-Different-Phenotype (%) (Fibroblast; [10]): 32%
Total Cell Count (Fibroblast; [10]): 101
Population Apoptotic (%) (Fibroblast; [11]): 52%
Population Fragmented Nuclei (%) (Fibroblast; [11]): 30%
Population Healthy Nuclei (%) (Fibroblast; [11]): 51%
Population Hoechst High Intensity Objects (%) (Fibroblast; [11]): 17%
Population Membrane Permeable-Phenotype (%) (Fibroblast; [11]): 27%
Population Mitochondria Different-Phenotype (%) (Fibroblast; [11]): 6%
Population Mitotic Cells (%) (Fibroblast; [11]): 47%
Population Normal (%) (Fibroblast; [11]): 82%
Population Pyknosed Nuclei (%) (Fibroblast; [11]): 17%
Population Tubulin-Different-Phenotype (%) (Fibroblast; [11]): 45%
Total Cell Count (Fibroblast; [11]): 145
Population Apoptotic (%) (Fibroblast; [12]): 75%
Population Fragmented Nuclei (%) (Fibroblast; [12]): 26%
Population Healthy Nuclei (%) (Fibroblast; [12]): 69%
Population Hoechst High Intensity Objects (%) (Fibroblast; [12]): 9%
Population Membrane Permeable-Phenotype (%) (Fibroblast; [12]): 16%
Population Mitochondria Different-Phenotype (%) (Fibroblast; [12]): 8%
Population Mitotic Cells (%) (Fibroblast; [12]): 25%
Population Normal (%) (Fibroblast; [12]): 90%
Population Pyknosed Nuclei (%) (Fibroblast; [12]): 4%
Population Tubulin-Different-Phenotype (%) (Fibroblast; [12]): 35%
Total Cell Count (Fibroblast; [12]): 107
Growth Rate (HEK-293T; 0 h, replicate number 2, timepoint 0 hours): 1
Growth Rate (HEK-293T; [13]): 0
Growth Rate (HEK-293T; [14]): 0
Growth Rate (HEK-293T; [15]): 0
Growth Rate (HEK-293T; [16]): 0
Growth Rate (U2OS; 0 h, replicate number 1, timepoint 0 hours): 0
Growth Rate (U2OS; [13]): 0
Growth Rate (U2OS; [14]): 0
Growth Rate (U2OS; [15]): 0
Growth Rate (U2OS; [16]): 0
